# The source made the active and inactive calls. The calls are words filed in the database; no cut-off is given here.
# What was measured:
# Nakaseomyces glabratus = test: Antifungal activity against Candida glabrata MY1381 after 20 hrs; format: functional; details: MY1381, 20 h
# Outline: (§1)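 Broth MIC. Cells inoculated at 10⁵ cfu/mL in growth medium with 2-fold serial dilutions of compound. Incubated 20 h at 37 °C. MIC taken as minimum inhibitory concentration. For line 2 the medium held 50% mouse serum.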
# Clavispora lusitaniae = test: Antifungal activity against Candida lusitaniae MY1396 after 20 hrs; format: functional; details: MY1396, 20 h
# Outline: (§2)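 Broth MIC with cells seeded at 10⁵ cfu/mL and exposed to 2-fold serial compound dilutions in growth medium, 37 °C for 20 h. MIC taken as the minimum inhibitory concentration.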
# Candida albicans [1] = test: Antifungal activity against Candida albicans MY1055 in presence of 50% mouse serum after 20 hrs; format: functional; details: MY1055, 20 h; outline: as §1
# Aspergillus fumigatus [2] = test: Antifungal activity against Aspergillus fumigatus MF5568 in presence of 50% human serum after 20 hrs; format: functional; details: MF5568, 20 h; outline: as §2
# Candida parapsilosis = test: Antifungal activity against Candida parapsilosis ATCC 22019 after 20 hrs; format: functional; details: Lodderomyces parapsilosis, ATCC 22019, 20 h; outline: as §1
# Candida albicans [3] = test: Antifungal activity against Candida albicans MY1055 after 20 hrs; format: functional; details: MY1055, 20 h; outline: as §1
# Staphylococcus aureus = test: […] activity against Staphylococcus aureus MB2865; format: functional
# Aspergillus fumigatus [4] = test: Antifungal activity against Aspergillus fumigatus MF5568 after 20 hrs; format: functional; details: MF5568, 20 h; outline: as §2
# [5] = tested on: Trichophyton mentagrophytes; test: Antifungal activity against Trichophyton mentagrophytes MF7004 after 20 hrs; format: functional; details: MF7004, 20 h; outline: as §2
# Pichia kudriavzevii = test: Antifungal activity against Candida krusei ATCC 6258 after 20 hrs; format: functional; details: ATCC 6258, 20 h; outline: as §1
# Candida albicans [6] = test: Antifungal activity against Candida albicans MY1055 infected in DBA/2 mouse assessed as mouse mortality at 50 mg/kg, ip twice daily measured after 4 days postinfection; format: functional; details: route intraperitoneal
# Outline: (§3)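 Mice infected iv via lateral tail vein with C. albicans MY1055 at 2.51 × 10⁴ cfu/mouse. Five DBA/2 mice per group, dosed ip twice daily; compound formulated in 5% DMSO in sterile distilled water. Mortality and general health observed for 4 days after challenge.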
# Candida albicans [7] = test: Antifungal activity against Candida albicans MY1055 infected in DBA/2 mouse assessed as reduction in fugal CFU treated mouse twice daily measured after 4 days postinfection; format: functional, organism-based
# Outline: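 DBA/2 mice (5 per group) were infected iv via lateral tail vein with 2.51 × 10⁴ cfu/mouse. They were dosed ip twice daily at 100 or 50 mg/kg in 5% DMSO/sterile water. On day 4, kidneys were homogenized in saline, diluted 10-fold serially, plated on SDA and incubated at 35 °C for 30–48 h. Cfu/g kidney were compared with sham-treated controls by paired two-tailed t-test.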
# Candida albicans [8] = test: Antifungal activity against Candida albicans MY1055 infected in DBA/2 mouse assessed as mouse mortality at 100 mg/kg, ip twice daily measured after 4 days postinfection; format: functional; details: route intraperitoneal; outline: as §3
Compound,MIC (Nakaseomyces glabratus),MIC (Clavispora lusitaniae),MIC (Candida albicans [1]),MIC (Aspergillus fumigatus [2]),MIC (Candida parapsilosis),MIC (Candida albicans [3]),MIC (Staphylococcus aureus),MIC (Aspergillus fumigatus [4]),MIC [5],MIC (Pichia kudriavzevii),Activity (Candida albicans [6]),Activity (Candida albicans [7]),Activity (Candida albicans [8])
CC[C@H](C)C[C@H](C)CCCCCCCCC(=O)N[C@H]1C[C@@H](O)[C@@H](NCCN)NC(=O)[C@@H]2[C@@H](O)CCN2C(=O)[C@H]([C@H](O)CCN)NC(=O)[C@H]([C@H](O)[C@@H](O)c2ccc(O)cc2)NC(=O)[C@@H]2C[C@@H](O)CN2C(=O)[C@H]([C@@H](C)O)NC1=O [CASPOFUNGIN],0.25 µg/mL,< 0.03 µg/mL,0.25 µg/mL,32 µg/mL,0.5 µg/mL,0.5 µg/mL,> 32 µg/mL,32 µg/mL,32 µg/mL,1 µg/mL,–,–,–
CC(CCCCCCCCC(=O)CCCCCCCCCC(O)CO[C@@H]1O[C@H](CO)[C@@H](O)[C@H](O)[C@@H]1O)C(=O)C1=C(O)C(Cc2ccc(O)cc2)NC1=O (stereo partly drawn) [VIRGINEONE],8 µg/mL,4 µg/mL,> 32 µg/mL,> 32 µg/mL,8 µg/mL,8 µg/mL,16 µg/mL,8 µg/mL,8 µg/mL,16 µg/mL,40%,inactive,100%

# From ChEMBL document CHEMBL1151811, “Isolation, structure elucidation, and biological activity of virgineone from Lachnum Wirgineum using the genome-wide Candida albicans fitness test” (2009)
